Activity calls are given as the source filed them. No cut-off for these calls is given here.
Tests used:
[1] = tested on: COLO 205; assay: Growth inhibition of human COLO205 cells after 48 hrs by SRB assay; format: functional; details: COLO 205, 48 h
Procedure, shortened: (§1)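 NCI 60 human tumour cell line in vitro anticancer screen, run at NCI. Compound tested at a minimum of five concentrations in 10-fold dilutions per cell line.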

[2] = tested on: ACHN; assay: Growth inhibition of human ACHN cells after 48 hrs by SRB assay; format: functional; procedure, shortened: as §1
[3] = tested on: Hs-578T; assay: Growth inhibition of human HS578T cells after 48 hrs by SRB assay; format: functional; procedure, shortened: as §1
[4] = tested on: UACC-257; assay: Growth inhibition of human UACC257 cells after 48 hrs by SRB assay; format: functional; details: UACC-257, 48 h; procedure, shortened: as §1
[5] = tested on: EKVX; assay: Growth inhibition of human EKVX cells after 48 hrs by SRB assay; format: functional; procedure, shortened: as §1
[6] = tested on: CAKI-1; assay: Growth inhibition of human CAKI1 cells after 48 hrs by SRB assay; format: functional; details: CAKI-1, 48 h
Procedure, shortened: (§2)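 Run at NCI in the 60-human-tumor-cell-line anticancer screen. Each compound was tested at a minimum of five concentrations at 10-fold dilutions.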

[7] = tested on: SF-539; assay: Growth inhibition of human SF539 cells after 48 hrs by SRB assay; format: functional; details: SF-539, 48 h; procedure, shortened: as §2
[8] = tested on: NCI/ADR-RES; assay: Growth inhibition of human NCI/ADR-RES cells after 48 hrs by SRB assay; format: functional; procedure, shortened: as §1
[9] = tested on: T47D; assay: Growth inhibition of human T47D cells after 48 hrs by SRB assay; format: functional; procedure, shortened: as §1
[10] = tested on: MOLT-4; assay: Growth inhibition of human MOLT4 cells after 48 hrs by SRB assay; format: functional; details: MOLT-4, 48 h; procedure, shortened: as §2
[11] = tested on: SK-OV-3; assay: Growth inhibition of human SK-OV3 cells after 48 hrs by SRB assay; format: functional; details: SK-OV-3, 48 h; procedure, shortened: as §2
[12] = tested on: SF-268; assay: Growth inhibition of human SF268 cells after 48 hrs by SRB assay; format: functional; details: SF-268, 48 h; procedure, shortened: as §2
[13] = tested on: OVCAR-5; assay: Growth inhibition of human OVACAR5 cells after 48 hrs by SRB assay; format: functional; details: OVCAR-5, 48 h; procedure, shortened: as §2
[14] = tested on: L929; assay: Antiproliferative activity against mouse L929 cells after 5 days by SRB assay; format: cell-based; details: L929, 120 h
[15] = tested on: NCI-H460; assay: Growth inhibition of human NCI-H460 cells after 48 hrs by SRB assay; format: functional; details: NCI-H460, 48 h; procedure, shortened: as §1
[16] = tested on: 786-0; assay: Growth inhibition of human 786-0 cells after 48 hrs by SRB assay; format: functional; details: 786-0, 48 h; procedure, shortened: as §2
[17] = tested on: TK-10; assay: Growth inhibition of human TK10 cells after 48 hrs by SRB assay; format: functional; details: TK-10, 48 h; procedure, shortened: as §1
[18] = tested on: MCF7; assay: Growth inhibition of human MCF7 cells after 48 hrs by SRB assay; format: functional; details: MCF7, 48 h; procedure, shortened: as §2
[19] = tested on: IGROV-1; assay: Growth inhibition of human IGROV1 cells after 48 hrs by SRB assay; format: functional; details: IGROV-1, 48 h, read-out: Log LC50 (the source's name) (converted); procedure, shortened: as §2
[20] = tested on: HCT-116; assay: Growth inhibition of human HCT116 cells after 48 hrs by SRB assay; format: functional; procedure, shortened: as §2
[21] = tested on: A549; assay: Growth inhibition of human A549 cells after 48 hrs by SRB assay; format: functional; details: A549, 48 h; procedure, shortened: as §2
[22] = tested on: SNB-75; assay: Growth inhibition of human SNB75 cells after 48 hrs by SRB assay; format: functional; procedure, shortened: as §1
[23] = tested on: OVCAR-8; assay: Growth inhibition of human OVACAR8 cells after 48 hrs by SRB assay; format: functional; details: OVCAR-8, 48 h; procedure, shortened: as §2
[24] = tested on: M14; assay: Growth inhibition of human M14 cells after 48 hrs by SRB assay; format: functional; procedure, shortened: as §2
[25] = tested on: MDA-MB-231; assay: Growth inhibition of human MDA-MB-231 cells after 48 hrs by SRB assay; format: functional; details: MDA-MB-231, 48 h; procedure, shortened: as §1
[26] = tested on: CCRF-CEM; assay: Growth inhibition of human CCRF-CEM cells after 48 hrs by SRB assay; format: functional; procedure, shortened: as §1
[27] = tested on: A498; assay: Growth inhibition of human A498 cells after 48 hrs by SRB assay; format: functional; details: A498, 48 h; procedure, shortened: as §2
[28] = tested on: NCI-H522; assay: Growth inhibition of human NCI-H522 cells after 48 hrs by SRB assay; format: functional; details: NCI-H522, 48 h; procedure, shortened: as §1
[29] = tested on: K562; assay: Growth inhibition of human K562 cells after 48 hrs by SRB assay; format: functional; details: K562, 48 h; procedure, shortened: as §1
[30] = tested on: NCI-H226; assay: Growth inhibition of human NCIH226 cells after 48 hrs by SRB assay; format: functional; details: NCI-H226, 48 h; procedure, shortened: as §2
[31] = tested on: SK-MEL-5; assay: Growth inhibition of human SKMEL5 cells after 48 hrs by SRB assay; format: functional; procedure, shortened: as §2
[32] = Antiproliferative activity against human KB31 cells after 5 days by MTT assay; details: KB 3-1, 120 h
[33] = Growth inhibition of human OVACAR3 cells after 48 hrs by SRB assay; format: functional; details: OVACAR3, 48 h; procedure, shortened: as §2
[34] = tested on: SK-MEL-28; assay: Growth inhibition of human SK-MEL28 cells after 48 hrs by SRB assay; format: functional; details: SK-MEL-28, 48 h; procedure, shortened: as §1
[35] = tested on: RXF 393; assay: Growth inhibition of human RFX393 cells after 48 hrs by SRB assay; format: functional; details: RXF 393, 48 h; procedure, shortened: as §2
[36] = tested on: SNB-19; assay: Growth inhibition of human SNB19 cells after 48 hrs by SRB assay; format: functional; details: SNB-19, 48 h; procedure, shortened: as §2
[37] = read-out: Log LC50 (the source's name) (converted)

COC(=O)C1=CO[C@@H]2O[C@H]3/C(=C\c4ccc(O)cc4)C(=O)O[C@]34C=C[C@H]1[C@H]24 [PRISMATOMERIN]
GI50 [1]: 537 nM
CC50 [1, 37]: > 100000 nM
GI50 [2]: < 10 nM
CC50 [2, 37]: 2090 nM
GI50 [3]: 257 nM
CC50 [3, 37]: > 100000 nM
GI50 [4]: 145 nM
CC50 [4, 37]: 10000 nM
GI50 [5]: 355 nM
CC50 [5, 37]: 40700 nM
GI50 [6]: 126 nM
CC50 [6, 37]: 8710 nM
TGI ([6]; read-out: Log TGI (converted)): 501 nM
GI50 [7]: 257 nM
CC50 [7, 37]: > 100000 nM
TGI ([7]; read-out: Log TGI (converted)): 457 nM
GI50 [8]: 170 nM
CC50 [8, 37]: 17400 nM
GI50 [9]: 380 nM
CC50 [9, 37]: 3890 nM
GI50 [10]: < 10 nM
GI50 [11]: 912 nM
CC50 [11, 37]: > 100000 nM
TGI ([11]; read-out: Log TGI (converted)): 3160 nM
GI50 [12]: 263 nM
CC50 [12, 37]: 63100 nM
TGI ([12]; read-out: Log TGI (converted)): 759 nM
GI50 [13]: 257 nM
CC50 [13, 37]: 813 nM
TGI ([13]; read-out: Log TGI (converted)): 407 nM
IC50 [14]: 210 nM
GI50 [15]: 240 nM
CC50 [15, 37]: > 100000 nM
GI50 [16]: 19.5 nM
CC50 [16, 37]: 550 nM
TGI ([16]; read-out: Log TGI (converted)): 195 nM
GI50 [17]: 288 nM
CC50 [17, 37]: 3980 nM
GI50 [18]: 120 nM
CC50 [18, 37]: > 100000 nM
TGI ([18]; read-out: Log TGI (converted)): 1000 nM
CC50 [19]: 851 nM
Activity [20]: inactive
GI50 ([20]; HCT-116, 48 h): < 10 nM
TGI ([20]; HCT-116, 48 h, read-out: Log TGI (converted)): 100 nM
GI50 [21]: 295 nM
CC50 [21, 37]: > 100000 nM
TGI ([21]; read-out: Log TGI (converted)): 832 nM
Activity [22]: inactive
CC50 ([22]; SNB-75, 48 h, read-out: Log LC50 (the source's name) (converted)): > 100000 nM
GI50 [23]: 174 nM
CC50 [23, 37]: 2240 nM
TGI ([23]; read-out: Log TGI (converted)): 501 nM
Activity [24]: inactive
GI50 ([24]; M14, 48 h): 162 nM
GI50 [25]: 162 nM
CC50 [25, 37]: 851 nM
GI50 [26]: 38 nM
CC50 [26, 37]: > 100000 nM
GI50 [27]: 234 nM
CC50 [27, 37]: 871 nM
TGI ([27]; read-out: Log TGI (converted)): 457 nM
GI50 [28]: 186 nM
CC50 [28, 37]: 1350 nM
GI50 [29]: < 10 nM
CC50 [29, 37]: > 100000 nM
GI50 [30]: 174 nM
CC50 [30, 37]: 22900 nM
TGI ([30]; read-out: Log TGI (converted)): 479 nM
Activity [31]: inactive
GI50 ([31]; SK-MEL-5, 48 h): < 10 nM
TGI ([31]; SK-MEL-5, 48 h, read-out: Log TGI (converted)): 186 nM
IC50 [32]: 410 nM
GI50 [33]: 490 nM
CC50 [33, 37]: 1700 nM
TGI ([33]; read-out: Log TGI (converted)): 562 nM
GI50 [34]: 316 nM
CC50 [34, 37]: > 100000 nM
GI50 [35]: < 10 nM
CC50 [35, 37]: 661 nM
TGI ([35]; read-out: Log TGI (converted)): 162 nM
GI50 [36]: 347 nM
CC50 [36, 37]: 26900 nM
TGI ([36]; read-out: Log TGI (converted)): 110000 nM

— ChEMBL document CHEMBL1141258, “Prismatomerin, a new iridoid from Prismatomeris tetrandra. Structure elucidation, determination of absolute configuration, and cytotoxicity” (J Nat Prod, 2007)
